Converted amounts (≈) assume the structure as drawn. The source made the active and inactive calls. No cut-off for these calls is given here.
Assays:
[1] = Stability in mouse liver microsomes assessed as hepatic extraction ratio at 1 uM measured for 45 mins by LC-MS/MS analysis; type: ADME, Microsome; conditions: read-out: ERH
[2] = target: Neuronal acetylcholine receptor subunit alpha-7 (Rattus norvegicus) (UniProt Q05941); assay: (§1) Positive allosteric modulatory activity at rat alpha7 nAChR expressed in GH4C1 cells assessed as potentiation of acetylcholine response at -70 mV holding potential preincubated for 30 secs followed by co-application with acetylcholine by manual patch clamp assay; type: cell-based
In short: (§2)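 Conventional manual patch-clamp with a fast-application system on stable GH4C1 cells expressing rat α7 nAChR; currents evoked by acetylcholine with and without test compound; peak-current change relative to acetylcholine alone gives potentiation (P₃ at 3 μM; concentration–response for EC₅₀ and Pmax).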

[3] = target: Neuronal acetylcholine receptor subunit alpha-7 (Rattus norvegicus, UniProt Q05941); assay: as §1; type: cell-based; in short: as §2
[4] = Solubility of the compound at pH 6.5; type: physicochemical; conditions: buffer
[5] = tested on: Mus musculus; assay: Reversal of scopolamine-induced memory impairment in mouse assessed as spontaneous alteration at 3 to 30 mg/kg, po administered with compond and scopolamine at 60 mins and 30 mins respectively prior to test by T-maze test; type: functional, organism-based
In short: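 Mouse T-maze continuous alternation task; reversal of scopolamine-induced loss of spontaneous alternation after ip or oral doses of 3 and 30 mg/kg; significant doses reported.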

[6] = target: Cytochrome P450 2C19 (Homo sapiens, UniProt P33261); assay: Inhibition of CYP2C19 (unknown origin); type: ADME
[7] = target: Cytochrome P450 2C9 (Homo sapiens, UniProt P11712); assay: Inhibition of CYP2C9 (unknown origin); type: ADME
[8] = target: Neuronal acetylcholine receptor subunit alpha-7 (Rattus norvegicus) (UniProt Q05941); assay: Agonist activity at rat alpha7 nAChR expressed in GH4C1 cells assessed as current response at 3 uM at -70 mV holding potential by manual patch clamp assay; type: cell-based
In short: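 Manual patch clamp with fast application on stable GH4C1 cells expressing α7 nAChR; test compound applied without acetylcholine to look for evoked currents.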

[9] = Solubility of the compound at pH 2; type: physicochemical; conditions: buffer
[10] = target: Neuronal acetylcholine receptor subunit alpha-7 (Rattus norvegicus) (UniProt Q05941); assay: Positive allosteric modulator activity at rat alpha7 nAChR expressed in GH4C1 cells assessed as potentiation of acetylcholine response at 3 uM at -70 mV holding potential preincubated for 30 secs followed by co-application with acetylcholine by automated patch clamp assay; type: cell-based
In short: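 Automated planar patch clamp on stable GH4C1 (rat) cell lines expressing rat α7 nAChR; test compound at 3 μM with an EC₂₀ acetylcholine challenge; percent change in peak current versus acetylcholine alone taken as P₃.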

[11] = Stability in human liver microsomes assessed as hepatic extraction ratio at 1 uM measured for 45 mins by LC-MS/MS analysis; type: ADME, Microsome; conditions: read-out: ERH
[12] = target: Neuronal acetylcholine receptor subunit alpha-7 (Rattus norvegicus) (UniProt Q05941); assay: Positive allosteric modulatory activity at rat alpha7 nAChR expressed in GH4C1 cells assessed as potentiation of peak current at -70 mV holding potential preincubated for 30 secs followed by co-application with acetylcholine by manual patch clamp assay relative to acetylcholine-induced peak current; type: cell-based; in short: as §2

Sequence of Neuronal acetylcholine receptor subunit alpha-7 (Rattus norvegicus) (Q05941 whole entry): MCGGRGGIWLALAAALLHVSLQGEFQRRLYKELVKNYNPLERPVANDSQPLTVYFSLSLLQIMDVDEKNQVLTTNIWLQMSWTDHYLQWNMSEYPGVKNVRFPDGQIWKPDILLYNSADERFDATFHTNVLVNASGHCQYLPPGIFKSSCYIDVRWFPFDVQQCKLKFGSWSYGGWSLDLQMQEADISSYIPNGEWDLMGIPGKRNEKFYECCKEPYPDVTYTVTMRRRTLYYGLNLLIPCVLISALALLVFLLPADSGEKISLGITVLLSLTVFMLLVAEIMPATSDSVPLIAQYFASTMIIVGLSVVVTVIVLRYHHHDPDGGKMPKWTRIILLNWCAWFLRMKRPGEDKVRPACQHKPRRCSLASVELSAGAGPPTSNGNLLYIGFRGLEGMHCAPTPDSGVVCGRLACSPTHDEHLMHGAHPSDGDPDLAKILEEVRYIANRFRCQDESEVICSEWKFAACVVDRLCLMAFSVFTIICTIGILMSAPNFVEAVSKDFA
Sequence of Cytochrome P450 2C9 (P11712 whole entry): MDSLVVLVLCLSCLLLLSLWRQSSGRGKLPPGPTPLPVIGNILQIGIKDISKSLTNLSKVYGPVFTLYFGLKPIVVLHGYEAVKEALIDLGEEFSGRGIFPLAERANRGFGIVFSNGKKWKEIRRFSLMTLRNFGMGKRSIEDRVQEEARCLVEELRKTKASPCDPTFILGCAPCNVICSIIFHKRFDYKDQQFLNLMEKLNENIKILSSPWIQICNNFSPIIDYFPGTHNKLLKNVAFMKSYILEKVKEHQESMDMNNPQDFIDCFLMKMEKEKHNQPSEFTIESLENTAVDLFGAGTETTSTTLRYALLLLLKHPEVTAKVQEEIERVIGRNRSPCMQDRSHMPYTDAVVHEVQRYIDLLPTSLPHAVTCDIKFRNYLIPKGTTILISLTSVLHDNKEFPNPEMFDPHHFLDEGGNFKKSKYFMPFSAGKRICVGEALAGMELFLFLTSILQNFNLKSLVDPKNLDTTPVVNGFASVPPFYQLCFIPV
Sequence of Neuronal acetylcholine receptor subunit alpha-7 (Q05941 whole entry): as the sequence (Q05941 whole entry) above
Sequence of Cytochrome P450 2C19 (P33261 whole entry): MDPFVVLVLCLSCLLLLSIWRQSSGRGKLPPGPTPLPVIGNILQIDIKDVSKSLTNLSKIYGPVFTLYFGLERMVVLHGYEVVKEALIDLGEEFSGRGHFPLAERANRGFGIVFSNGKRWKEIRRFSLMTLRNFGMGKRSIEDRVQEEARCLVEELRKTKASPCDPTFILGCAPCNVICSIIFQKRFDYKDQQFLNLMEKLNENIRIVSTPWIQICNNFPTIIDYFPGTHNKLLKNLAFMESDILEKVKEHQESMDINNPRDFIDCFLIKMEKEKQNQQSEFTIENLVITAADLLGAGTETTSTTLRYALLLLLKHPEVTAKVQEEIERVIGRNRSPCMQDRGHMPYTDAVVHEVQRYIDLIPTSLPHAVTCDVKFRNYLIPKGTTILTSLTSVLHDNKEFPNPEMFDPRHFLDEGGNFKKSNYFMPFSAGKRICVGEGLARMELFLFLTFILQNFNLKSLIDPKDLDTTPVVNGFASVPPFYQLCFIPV

hepatic extraction ratio at 0.75 h, 1 µM [1]: 0.82
Activity [2]: Dose-dependent effect
EC50 [3]: 0.025 µM
solubility [4]: > 100 µg/mL
IC50 [6]: > 10 µM
IC50 [7]: > 10 µM
inhibition [8]: inactive
solubility [9]: 1.6 to 3.1 µg/mL (≈ 4.05 to 7.85 µM)
Activity [10]: 7900%
hepatic extraction ratio at 0.75 h, 1 µM [11]: 0.64
Emax [12]: 650%
Structure (SMILES): COc1ccc(Cl)cc1NCC1C(c2ccc(S(N)(=O)=O)cc2)C1(C)C (racemic)
inhibition [5]: Active

— ChEMBL document CHEMBL4364238, “Discovery of BNC375, a Potent, Selective, and Orally Available Type I Positive Allosteric Modulator of α7 nAChRs” (ACS Med Chem Lett, 2019)
